Converted amounts (≈) assume the structure as drawn.
Experiments:
A549 = test: Antiproliferative activity against human A549 cells after 72 hrs by sulforhodamine B assay; type: functional, cell-based; details: A549, 72 h
Outline: (§1)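 Cells grown in ATCC-specified medium with 10% heat-inactivated FBS, penicillin/streptomycin and 10 mM Hepes, at 37 °C under 5% CO2. Seeded, cultured overnight, then exposed to gradient concentrations for 72 h. Growth read by SRB staining; inhibition % = [1−(A450 treated/A450 control)]×100. IC50 obtained by the Logit method from independent experiments.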

HCT-116 [1] = test: Induction of apoptosis in human HCT116 cells pretreated with Z-VAD-FMK pan-caspase inhibitor for 1 hr assessed as late apoptotic cells at 1 uM after 48 hrs by Annexin V-FITC/propidium iodide staining-based FACS analysis (reference value: 3.15%); type: functional; design: scale not given: the % may be the effect or the level left
HCT-116 [2] = test: Induction of apoptosis in human HCT116 cells assessed as late apoptotic cells at 1 uM after 48 hrs by Annexin V-FITC/propidium iodide staining-based FACS analysis (reference value: 5.74%); type: functional
[3] = Antiproliferative activity against human HepG cells after 72 hrs by sulforhodamine B assay; type: functional, cell-based; outline: as §1
HCT-116 [4] = test: Induction of apoptosis in human HCT116 cells assessed as early apoptotic cells at 2 uM after 48 hrs by Annexin V-FITC/propidium iodide staining-based FACS analysis (reference value: 2.35%); type: functional
[5] = AUC in Sprague-Dawley rat at 1.0 mg/kg, iv; type: ADME, organism-based; details: in vivo
Outline: (§2)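 Male SD rats dosed i.v. at 1.0 mg/kg or orally at 3.0 mg/kg. Vehicle is DMSO, Tween 80 and normal saline. Plasma concentration–time data give CL, Vss, T1/2, Cmax, Tmax, MRT, AUC and oral bioavailability F.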

[6] = Cmax in Sprague-Dawley rat at 3.0 mg/kg, po; type: ADME, organism-based; design: dose 3 mg/kg, route oral; details: in vivo; outline: as §2
[7] = Antiproliferative activity against human KB/VCR cells after 72 hrs by sulforhodamine B assay; type: functional, cell-based; outline: as §1
HCT-116 [8] = test: Antiproliferative activity against human HCT116 cells after 72 hrs by sulforhodamine B assay; type: functional, cell-based; details: HCT-116, 72 h; outline: as §1
[9] = Volume of distribution at steady state in Sprague-Dawley rat at 1.0 mg/kg, iv; type: ADME, organism-based; details: in vivo, read-out: Vdss
Outline: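 Male SD rats given 1.0 mg/kg i.v. in DMSO/Tween 80/normal saline vehicle; plasma concentration–time profile used for clearance, Vss, MRT.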

Mus musculus [10] = test: Toxicity in BALB/C nude mouse xenografted with human HCT116 cells assessed as body weight loss at 10 mg/kg, iv once daily for 14 days starting on day 14 post tumor implantation measured every 4 days during compound dosing; type: organism-based; details: in vivo
Outline: (§3)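 Male BALB/c nude mice (18–20 g) with subcutaneous HCT116 implants in right axilla; treatment from day 14 once tumors exceeded 100 mm3, randomized (6/treated, 10/control group); 10 mg/kg i.v. or 30 mg/kg i.p. daily for 14 days in 1% DMSO/saline; 5-FU 15 mg/kg as reference; body weight tracked, mean ± SD of 6 mice.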

BEL-7404 tumor cell line = test: Antiproliferative activity against human Bel7404 cells after 72 hrs by sulforhodamine B assay; type: functional, cell-based; details: BEL-7404, 72 h; outline: as §1
HCT-116 [11] = test: Induction of apoptosis in human HCT116 cells pretreated with Z-VAD-FMK pan-caspase inhibitor for 1 hr assessed as late apoptotic cells at 0.5 uM after 48 hrs by Annexin V-FITC/propidium iodide staining-based FACS analysis (reference value: 3.15%); type: functional; design: scale not given: the % may be the effect or the level left
[12] = Aqueous solubility of the compound in pH 7.5 Tris buffer after 24 hrs by HPLC method; type: physicochemical
NCI-H460 = test: Antiproliferative activity against human H460 cells after 72 hrs by sulforhodamine B assay; type: functional, cell-based; details: NCI-H460, 72 h; outline: as §1
[13] = Half life in human liver microsomes at 0.1 uM up to 60 mins by LC-MS/MS analysis; type: ADME, microsome
Outline: (§4)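 Compound at 0.1 μM final (0.01% DMSO, 0.005% BSA) incubated at 37 °C with human, rat or mouse liver microsomes (0.33 mg/mL protein) in 0.1 M Tris/HCl pH 7.4, with 5 mM MgCl2 and 1 mM NADPH. Samples taken at 0, 7, 17, 30 and 60 min, quenched by methanol precipitation, centrifuged, and parent measured by LC-MS/MS. T1/2 and Clint derived.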

Liver [14] = test: Intrinsic clearance in rat liver microsomes assessed per mg protein up to 60 mins by LC-MS/MS analysis; type: ADME, microsome; details: 1 h
Outline: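 Liver microsomes (0.33 mg/mL protein) in 0.1 M Tris/HCl pH 7.4 with 5 mM MgCl2, 1 mM NADPH, compound at 0.1 μM final (0.01% DMSO, 0.005% BSA), 37 °C; samples at 0, 7, 17, 30, 60 min quenched in methanol, centrifuged, LC-MS/MS; T1/2 and Clint per g protein derived.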

HCT-116 [15] = test: Induction of apoptosis in human HCT116 cells pretreated with Z-VAD-FMK pan-caspase inhibitor for 1 hr assessed as early apoptotic cells at 0.5 uM after 48 hrs by Annexin V-FITC/propidium iodide staining-based FACS analysis (reference value: 1.34%); type: functional; design: scale not given: the % may be the effect or the level left
HCT-116 [16] = test: Induction of apoptosis in human HCT116 cells assessed as early apoptotic cells at 1 uM after 48 hrs by Annexin V-FITC/propidium iodide staining-based FACS analysis (reference value: 2.35%); type: functional
Mus musculus [17] = test: Toxicity in BALB/C nude mouse xenografted with human HCT116 cells assessed as body weight loss at 30 mg/kg, ip once daily for 14 days starting on day 14 post tumor implantation measured every 4 days during compound dosing; type: organism-based; details: in vivo; outline: as §3
BT-474 = test: Antiproliferative activity against human BT474 cells after 72 hrs by sulforhodamine B assay; type: functional, cell-based; details: BT-474, 72 h; outline: as §1
HCT-116 [18] = test: Induction of apoptosis in human HCT116 cells pretreated with Z-VAD-FMK pan-caspase inhibitor for 1 hr assessed as early apoptotic cells at 2 uM after 48 hrs by Annexin V-FITC/propidium iodide staining-based FACS analysis (reference value: 1.34%); type: functional; design: scale not given: the % may be the effect or the level left
MGC-803 = test: Antiproliferative activity against human MGC803 cells after 72 hrs by sulforhodamine B assay; type: functional, cell-based; details: MGC-803, 72 h; outline: as §1
[19] = MRT (infinity) in Sprague-Dawley rat at 3.0 mg/kg, po; type: ADME, organism-based; details: in vivo
Outline: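 Male SD rats dosed orally at 3.0 mg/kg in DMSO/Tween 80/normal saline; plasma profile gives T1/2, Cmax, Tmax, AUC, MRT; F from comparison with 1.0 mg/kg i.v. dosing.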

Liver [20] = test: Intrinsic clearance in mouse liver microsomes assessed per mg protein up to 60 mins by LC-MS/MS analysis; type: ADME, microsome; details: 1 h; outline: as §4
HCT-116 [21] = test: Induction of apoptosis in human HCT116 cells pretreated with Z-VAD-FMK pan-caspase inhibitor for 1 hr assessed as early apoptotic cells at 1 uM after 48 hrs by Annexin V-FITC/propidium iodide staining-based FACS analysis (reference value: 1.34%); type: functional; design: scale not given: the % may be the effect or the level left
[22] = Half life in Sprague-Dawley rat at 3.0 mg/kg, po; type: ADME, organism-based; details: in vivo; outline: as §2
[23] = Half life in Sprague-Dawley rat at 1.0 mg/kg, iv; type: ADME, organism-based; details: in vivo; outline: as §2
HCT-116 [24] = test: Induction of apoptosis in human HCT116 cells assessed as late apoptotic cells at 0.5 uM after 48 hrs by Annexin V-FITC/propidium iodide staining-based FACS analysis (reference value: 5.74%); type: functional

Question: Which results are given for `CCN(CC)CCCn1c2c(c3ccccc3c1=O)C(=O)C(=O)c1cc(C)oc1-2`?
Answer: IC50 (A549): 190 nM; Activity (HCT-116 [1]): 6.47%; Activity (HCT-116 [2]): 9.09%; IC50 [3]: 1310 nM; Activity (HCT-116 [4]): 23.98%; AUC [5]: 114 ng·h/mL; Cmax [6]: 33.7 ng/mL; IC50 [7]: 330 nM; IC50 (HCT-116 [8]): 140 nM; Vd [9]: 7.98 L/kg; Activity (Mus musculus [10]): Non-Toxic; IC50 (BEL-7404 tumor cell line): 360 nM; Activity (HCT-116 [11]): 4.09%; solubility at 24 h [12]: 15.7 mg/mL (≈ 40.1 mM); IC50 (NCI-H460): 170 nM; half-life at 0.1 µM [13]: 1.49 h; intrinsic clearance (Liver [14]): 27.7 mL/min/g; Activity (HCT-116 [15]): 1.53%; Activity (HCT-116 [16]): 8.61%; Activity (Mus musculus [17]): Non-Toxic; IC50 (BT-474): 770 nM; Activity (HCT-116 [18]): 11.88%; IC50 (MGC-803): 260 nM; MRT inf [19]: 3.72 h; intrinsic clearance (Liver [20]): 38.5 mL/min/g; Activity (HCT-116 [21]): 2.99%; half-life [22]: 2.58 h; half-life [23]: 1.51 h; Activity (HCT-116 [24]): 4.19%

From ChEMBL document CHEMBL4033782, “Structural Modification of Natural Product Tanshinone I Leading to Discovery of Novel Nitrogen-Enriched Derivatives with Enhanced Anticancer Profile and Improved Drug-like Properties” (J Med Chem, 2018)
